What was measured:
[1] = molecular target: cGMP-specific 3',5'-cyclic phosphodiesterase (Homo sapiens, UniProt O76074); test: Inhibition of PDE5 (unknown origin) using FAM-cGMP as substrate after 60 mins by fluorescence assay
[2] = organism: Homo sapiens; test: Selectivity ratio of IC50 for PDE3 (unknown origin) to IC50 for PDE5 (unknown origin)
[3] = molecular target: Phosphodiesterase 4 (Homo sapiens, UniProt P27815+Q08499+Q07343+Q08493); test: Inhibition of PDE4 (unknown origin) using FAM-cAMP as substrate after 60 mins by fluorescence assay; format: protein assay
[4] = molecular target: Dual 3',5'-cyclic-AMP and -GMP phosphodiesterase 11A (Homo sapiens, UniProt Q9HCR9); test: Inhibition of PDE11 (unknown origin) using FAM-cGMP and FAM-cAMP as substrate after 60 mins by fluorescence assay
[5] = organism: Homo sapiens; test: Selectivity ratio of IC50 for PDE11 (unknown origin) to IC50 for PDE5 (unknown origin)
[6] = molecular target: Phosphodiesterase 8 (Homo sapiens, UniProt O95263+O60658); test: Inhibition of PDE8 (unknown origin) using FAM-cAMP as substrate after 60 mins by fluorescence assay; format: protein assay
[7] = organism: Homo sapiens; test: Selectivity ratio of IC50 for PDE1 (unknown origin) to IC50 for PDE5 (unknown origin)
[8] = molecular target: High affinity cGMP-specific 3',5'-cyclic phosphodiesterase 9A (Homo sapiens, UniProt O76083); test: Inhibition of PDE9 (unknown origin) using FAM-cGMP as substrate after 60 mins by fluorescence assay
[9] = organism: Homo sapiens; test: Selectivity ratio of IC50 for PDE6 (unknown origin) to IC50 for PDE5 (unknown origin)
[10] = organism: Homo sapiens; test: Selectivity ratio of IC50 for PDE4 (unknown origin) to IC50 for PDE5 (unknown origin)
[11] = molecular target: Phosphodiesterase 6; test: Inhibition of PDE6 (unknown origin) using FAM-cGMP as substrate after 60 mins by fluorescence assay; format: protein assay, Homo sapiens
[12] = molecular target: cAMP and cAMP-inhibited cGMP 3',5'-cyclic phosphodiesterase 10A (Homo sapiens, UniProt Q9Y233); test: Inhibition of PDE10 (unknown origin) using FAM-cGMP and FAM-cAMP as substrate after 60 mins by fluorescence assay
[13] = molecular target: Phosphodiesterase 7 (Homo sapiens, UniProt Q13946+Q9NP56); test: Inhibition of PDE7 (unknown origin) using FAM-cAMP as substrate after 60 mins by fluorescence assay; format: protein assay
[14] = molecular target: Phosphodiesterase 3 (Homo sapiens, UniProt Q14432+Q13370); test: Inhibition of PDE3 (unknown origin) using FAM-cGMP and FAM-cAMP as substrate after 60 mins by fluorescence assay; format: protein assay
[15] = organism: Homo sapiens; test: Selectivity ratio of IC50 for PDE8 (unknown origin) to IC50 for PDE5 (unknown origin)
[16] = organism: Homo sapiens; test: Selectivity ratio of IC50 for PDE7 (unknown origin) to IC50 for PDE5 (unknown origin)
[17] = molecular target: cGMP-dependent 3',5'-cyclic phosphodiesterase (Homo sapiens, UniProt O00408); test: Inhibition of PDE2 (unknown origin) using FAM-cGMP and FAM-cAMP as substrate after 60 mins by fluorescence assay
[18] = organism: Homo sapiens; test: Selectivity ratio of IC50 for PDE10 (unknown origin) to IC50 for PDE5 (unknown origin)
[19] = organism: Homo sapiens; test: Selectivity ratio of IC50 for PDE2 (unknown origin) to IC50 for PDE5 (unknown origin)
[20] = molecular target: Phosphodiesterase 1 (Homo sapiens, UniProt P54750+Q01064+Q14123); test: Inhibition of PDE1 (unknown origin) using FAM-cGMP and FAM-cAMP as substrate after 60 mins by fluorescence assay; format: protein assay
[21] = organism: Homo sapiens; test: Selectivity ratio of IC50 for PDE9 (unknown origin) to IC50 for PDE5 (unknown origin)
[22] = test system: Brain; test: Tmax in mouse brain at 50 mg/kg, po; format: ADME, organism-based; set-up: dose 50 mg/kg, route oral; conditions: in vivo
Method in brief: (§1)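 Male BALB/c mice dosed once orally at 50 mg/kg in 0.05% aqueous methylcellulose. Blood (retro-orbital, heparin) and brain were taken at 0, 0.25, 0.5, 1, 2 and 4 h, three mice per time point. Plasma and methanol brain homogenate were extracted with methanol plus internal standard and analysed by LC/MS/MS. Quantitation used analyte/internal standard peak-area ratios with weighted (1/x2) linear regression.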

[23] = test system: Hippocampus; test: Reversal of amyloid beta42-induced post synaptic dysfunction in mouse hippocampal assessed as increase in theta burst-induced long term potentiation at 50 nM incubated 10 mins prior to theta burst induction measured after 60 mins for 5 mins by electrophysiological assay (reference value: 144.65 9.99%); format: functional
[24] = test system: Mus musculus; test: Inhibition of PDE5 in C57Bl6 mouse assessed as increase in electric shock-induced hippocampal cGMP level measured per mg of protein at 3 mg/kg, ip administered 30 mins prior to electric shock induction measured after 10 secs (reference value: 0.318 0.0145 pmol); format: functional, Hippocampus; conditions: route intraperitoneal
Method in brief: (§2)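 Male and female C57Bl6 mice, 2–3 months old, 20–25 g, received 3 mg/kg i.p. in 2% DMSO/2% Tween or vehicle alone. Foot shock was given 30 min later. Mice were killed 10 s, 1 min or 3 min after shock and the hippocampus was snap-frozen. cGMP was measured by enzyme immunoassay in duplicate and normalised to BCA protein; n=3 per group.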

[25] = test system: Brain; test: AUC (0 to infinity) in mouse brain at 50 mg/kg, po; format: ADME, organism-based; set-up: dose 50 mg/kg, route oral, time infinity; conditions: in vivo; method in brief: as §1
[26] = test system: Mus musculus; test: Reversal of post synaptic dysfunction in APP/PS1 transgenic mouse assessed as increase in theta burst-induced long term potentiation at 3 mg/kg/day, ip administered 3 weeks measured after 9 to 12 weeks […] (reference value: 112.29 9.12%); format: functional; conditions: route intraperitoneal
[27] = test system: Mus musculus; test: Inhibition of PDE5 in C57Bl6 mouse assessed as increase in electric shock-induced hippocampal cGMP level measured per mg of protein at 3 mg/kg, ip administered 30 mins prior to electric shock induction measured after 3 mins (reference value: 0.46 0.0385 pmol); format: functional, Hippocampus; conditions: route intraperitoneal; method in brief: as §2
[28] = test system: Brain; test: Mean residence time in mouse brain at 50 mg/kg, po; format: ADME, organism-based; set-up: dose 50 mg/kg, route oral; conditions: in vivo; method in brief: as §1
[29] = test system: Plasma; test: AUC (0 to infinity) in mouse plasma at 50 mg/kg, po; format: ADME, organism-based; set-up: time infinity, dose 50 mg/kg, route oral; conditions: in vivo; method in brief: as §1
[30] = Ratio of Cmax in mouse brain to Cmax in mouse plasma; format: ADME, cell-free
Method in brief: (§3)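 Male BALB/c mice given 50 mg/kg p.o. in 0.05% methylcellulose aqueous solution. Blood (retro-orbital, heparin) and brain taken at 0, 0.25, 0.5, 1.0, 2.0 and 4.0 h, three mice per time point. Plasma and methanol brain homogenate extracted with internal standard and quantified by LC/MS/MS (peak area ratio, weighted linear regression). Ratio is brain over plasma parameter.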

[31] = test system: Plasma; test: Tmax in mouse plasma at 50 mg/kg, po; format: ADME, organism-based; set-up: dose 50 mg/kg, route oral; conditions: in vivo; method in brief: as §1
[32] = test system: Mus musculus; test: Reversal of contextual fear memory deficit in APP/PS1 transgenic mouse assessed as increase in freezing behavior at 3 mg/kg/day, ip administered 3 weeks measured after 9 to 12 weeks […] (reference value: 10%); format: functional; conditions: route intraperitoneal
[33] = test system: Hippocampus; test: Reversal of post synaptic dysfunction in APP/PS1 transgenic mouse hippocampal assessed as increase in theta burst-induced long term potentiation at 50 nM incubated 10 mins prior to theta burst induction measured after 2 hrs for 5 mins by electrophysiological assay (reference value: 145.84 7.78%); format: functional
Method in brief: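 Transverse hippocampal slices (400 μm) from APP/PS1 mice were kept in an interface chamber at 29 °C and perfused with aerated ACSF, pH 7.4. Compound (50 nM) was bath-applied for 10 min before tetanus. CA1 fEPSP slopes were expressed as % of baseline, averaged over the last 5 min of a 2 h recording.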

[34] = Cmax in mouse brain at 50 mg/kg, po; format: ADME, organism-based; set-up: dose 50 mg/kg, route oral; method in brief: as §1
[35] = test system: Plasma; test: Mean residence time in mouse plasma at 50 mg/kg, po; format: ADME, organism-based; set-up: dose 50 mg/kg, route oral; conditions: in vivo
[36] = Ratio of AUC (0 to infinity) in mouse brain to AUC (0 to infinity) in mouse plasma; format: ADME, cell-free; method in brief: as §3
[37] = test system: Mus musculus; test: Inhibition of PDE5 in C57Bl6 mouse assessed as increase in electric shock-induced hippocampal cGMP level measured per mg of protein at 3 mg/kg, ip administered 30 mins prior to electric shock induction measured after 1 min (reference value: 0.41 0.028 pmol); format: functional, Hippocampus; conditions: route intraperitoneal; method in brief: as §2
[38] = Ratio of AUC (0 to t) in mouse brain to AUC (0 to t) in mouse plasma; format: ADME, cell-free; method in brief: as §3
[39] = test system: Plasma; test: Cmax in mouse plasma at 50 mg/kg, po; format: ADME, organism-based; set-up: dose 50 mg/kg, route oral; conditions: in vivo; method in brief: as §1
[40] = test system: Brain; test: AUC (0 to t) in mouse brain at 50 mg/kg, po; format: ADME, organism-based; set-up: dose 50 mg/kg, route oral; conditions: in vivo; method in brief: as §1
[41] = test system: Plasma; test: AUC (0 to t) in mouse plasma at 50 mg/kg, po; format: ADME, organism-based; set-up: dose 50 mg/kg, route oral; conditions: in vivo; method in brief: as §1
[42] = test system: Mus musculus; test: Reversal of contextual fear memory deficit in APP/PS1 transgenic mouse assessed as increase in freezing behavior at 3 mg/kg, ip after 3 weeks (reference value: 10%); format: functional; conditions: route intraperitoneal
[43] = test system: Mus musculus; test: Reversal of contextual fear memory deficit in amyloid beta42-infused mouse assessed as increase in freezing behavior at 3 to 10 mg/kg, po administered immediately post electric shock measured after 24 hrs (reference value: 10%); format: functional; conditions: dose mg/kg 3-10
Method in brief: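 Aβ42 (200 nM, 1 μl over 1 min) or vehicle was infused bilaterally into the dorsal hippocampus through cannulas implanted 6–8 days earlier under Avertin. Infusion was 15 min before foot-shock training. Compound was given at 3 or 10 mg/kg p.o. immediately after training. Freezing was scored for 5 min in the same chamber 24 h later.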

cAMP and cAMP-inhibited cGMP 3',5'-cyclic phosphodiesterase 10A, sequence (Q9Y233 whole entry): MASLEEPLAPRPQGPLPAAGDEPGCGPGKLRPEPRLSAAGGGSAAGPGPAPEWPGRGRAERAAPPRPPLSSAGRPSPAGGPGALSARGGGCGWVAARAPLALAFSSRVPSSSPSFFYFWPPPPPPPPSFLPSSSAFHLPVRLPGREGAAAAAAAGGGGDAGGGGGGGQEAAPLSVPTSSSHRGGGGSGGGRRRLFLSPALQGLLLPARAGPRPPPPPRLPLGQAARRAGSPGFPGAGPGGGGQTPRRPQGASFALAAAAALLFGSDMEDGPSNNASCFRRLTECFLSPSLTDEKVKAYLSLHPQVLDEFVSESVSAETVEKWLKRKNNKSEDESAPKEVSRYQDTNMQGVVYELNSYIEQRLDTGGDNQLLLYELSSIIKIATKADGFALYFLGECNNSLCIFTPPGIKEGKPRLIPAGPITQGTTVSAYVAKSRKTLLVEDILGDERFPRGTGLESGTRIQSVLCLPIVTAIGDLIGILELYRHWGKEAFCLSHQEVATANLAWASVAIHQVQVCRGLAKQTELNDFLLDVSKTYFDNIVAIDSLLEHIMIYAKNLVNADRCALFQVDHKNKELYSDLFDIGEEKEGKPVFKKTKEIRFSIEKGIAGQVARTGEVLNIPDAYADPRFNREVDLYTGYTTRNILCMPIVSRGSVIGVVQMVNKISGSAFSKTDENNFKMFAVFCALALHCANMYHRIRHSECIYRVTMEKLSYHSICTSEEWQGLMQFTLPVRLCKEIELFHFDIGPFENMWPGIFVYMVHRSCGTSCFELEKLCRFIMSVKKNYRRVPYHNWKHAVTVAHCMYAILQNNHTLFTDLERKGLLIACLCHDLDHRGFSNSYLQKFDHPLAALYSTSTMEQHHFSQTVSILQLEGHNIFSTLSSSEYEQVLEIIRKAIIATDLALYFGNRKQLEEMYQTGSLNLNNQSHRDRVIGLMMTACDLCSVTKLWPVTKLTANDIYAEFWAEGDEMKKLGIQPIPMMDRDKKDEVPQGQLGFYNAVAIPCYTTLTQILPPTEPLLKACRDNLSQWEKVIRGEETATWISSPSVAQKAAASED
High affinity cGMP-specific 3',5'-cyclic phosphodiesterase 9A, sequence (O76083 whole entry): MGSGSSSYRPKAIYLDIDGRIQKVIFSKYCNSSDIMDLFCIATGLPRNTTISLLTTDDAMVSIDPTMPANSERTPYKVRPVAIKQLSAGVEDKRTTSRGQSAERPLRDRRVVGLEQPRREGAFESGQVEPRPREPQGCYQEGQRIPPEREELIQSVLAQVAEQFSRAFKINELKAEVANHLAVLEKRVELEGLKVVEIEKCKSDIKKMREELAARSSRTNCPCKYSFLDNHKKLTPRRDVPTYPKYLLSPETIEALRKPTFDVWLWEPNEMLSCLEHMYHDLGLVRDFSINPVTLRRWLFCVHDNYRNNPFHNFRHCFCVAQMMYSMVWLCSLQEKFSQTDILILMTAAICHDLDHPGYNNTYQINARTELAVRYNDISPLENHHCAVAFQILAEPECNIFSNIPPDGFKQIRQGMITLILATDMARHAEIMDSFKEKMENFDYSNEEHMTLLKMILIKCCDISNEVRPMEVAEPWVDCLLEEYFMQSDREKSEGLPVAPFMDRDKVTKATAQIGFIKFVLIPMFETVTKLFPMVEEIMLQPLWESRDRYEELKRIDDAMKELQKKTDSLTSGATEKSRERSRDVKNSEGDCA
cGMP-dependent 3',5'-cyclic phosphodiesterase, sequence (O00408 whole entry): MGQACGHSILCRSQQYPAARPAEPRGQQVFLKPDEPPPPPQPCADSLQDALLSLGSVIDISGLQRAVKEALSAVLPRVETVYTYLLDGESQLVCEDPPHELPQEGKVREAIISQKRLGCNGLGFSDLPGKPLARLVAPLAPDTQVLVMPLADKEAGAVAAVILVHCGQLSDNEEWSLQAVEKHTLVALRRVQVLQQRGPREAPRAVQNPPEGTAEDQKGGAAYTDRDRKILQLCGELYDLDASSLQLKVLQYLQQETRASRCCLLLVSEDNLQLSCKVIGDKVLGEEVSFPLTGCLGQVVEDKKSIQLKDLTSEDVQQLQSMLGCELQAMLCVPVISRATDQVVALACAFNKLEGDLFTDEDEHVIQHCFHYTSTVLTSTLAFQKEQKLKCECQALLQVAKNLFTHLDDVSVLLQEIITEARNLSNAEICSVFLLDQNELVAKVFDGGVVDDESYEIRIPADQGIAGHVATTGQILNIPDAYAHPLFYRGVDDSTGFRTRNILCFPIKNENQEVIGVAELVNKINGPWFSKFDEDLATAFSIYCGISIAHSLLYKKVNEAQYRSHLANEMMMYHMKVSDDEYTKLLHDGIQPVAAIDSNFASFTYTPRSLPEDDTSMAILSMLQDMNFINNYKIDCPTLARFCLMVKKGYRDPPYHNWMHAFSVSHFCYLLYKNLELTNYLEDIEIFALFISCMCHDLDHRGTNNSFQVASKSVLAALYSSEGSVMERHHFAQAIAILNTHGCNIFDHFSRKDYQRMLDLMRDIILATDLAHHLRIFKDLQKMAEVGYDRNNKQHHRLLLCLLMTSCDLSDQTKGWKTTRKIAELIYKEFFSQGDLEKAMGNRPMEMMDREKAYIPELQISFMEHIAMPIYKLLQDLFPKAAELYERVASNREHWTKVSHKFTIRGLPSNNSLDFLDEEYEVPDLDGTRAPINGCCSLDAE
Dual 3',5'-cyclic-AMP and -GMP phosphodiesterase 11A, sequence (Q9HCR9 whole entry): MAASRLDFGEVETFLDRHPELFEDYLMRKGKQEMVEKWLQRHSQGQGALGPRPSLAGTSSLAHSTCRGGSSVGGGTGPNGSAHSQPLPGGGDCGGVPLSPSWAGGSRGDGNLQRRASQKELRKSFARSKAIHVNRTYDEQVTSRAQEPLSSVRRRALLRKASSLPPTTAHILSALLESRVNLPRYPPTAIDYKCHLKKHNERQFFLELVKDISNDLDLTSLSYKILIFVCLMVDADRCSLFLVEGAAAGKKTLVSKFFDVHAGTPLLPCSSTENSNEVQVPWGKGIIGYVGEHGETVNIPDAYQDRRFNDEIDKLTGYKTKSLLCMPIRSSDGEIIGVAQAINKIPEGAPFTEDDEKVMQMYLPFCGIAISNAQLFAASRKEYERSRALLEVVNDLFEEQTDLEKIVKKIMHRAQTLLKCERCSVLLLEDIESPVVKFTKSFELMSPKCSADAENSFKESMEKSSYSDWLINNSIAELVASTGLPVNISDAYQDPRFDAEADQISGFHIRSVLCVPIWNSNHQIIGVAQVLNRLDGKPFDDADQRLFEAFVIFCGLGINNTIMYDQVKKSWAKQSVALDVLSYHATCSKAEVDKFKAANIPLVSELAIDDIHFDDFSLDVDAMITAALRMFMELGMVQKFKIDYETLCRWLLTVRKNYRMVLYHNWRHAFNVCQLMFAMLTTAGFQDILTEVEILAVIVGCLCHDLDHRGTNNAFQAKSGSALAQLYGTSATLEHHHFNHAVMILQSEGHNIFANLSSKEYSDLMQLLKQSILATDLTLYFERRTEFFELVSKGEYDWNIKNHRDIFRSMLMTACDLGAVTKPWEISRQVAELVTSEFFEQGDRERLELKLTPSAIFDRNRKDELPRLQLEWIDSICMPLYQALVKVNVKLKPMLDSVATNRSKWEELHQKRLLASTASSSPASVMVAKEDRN

CCNc1cc(C#N)cc2c(NCc3ccc(OC)c(Cl)c3)c(CO)cnc12
IC50 [1]: 0.015 µM

COc1ccc(CNc2c(CO)cnc3c(NC4CC4)cc(C#N)cc23)cc1Cl
IC50 [1]: 0.0041 µM

COc1ccc(CNc2c(CO)cnc3c(N(C)C)cc(C#N)cc23)cc1Cl
Ratio IC50 [2]: > 10000 | IC50 [3]: > 10 µM | IC50 [4]: > 10 µM | Ratio IC50 [5]: > 10000 | IC50 [6]: > 10 µM | Ratio IC50 [7]: > 10000 | IC50 [8]: > 10 µM | Ratio IC50 [9]: 12800 | Ratio IC50 [10]: > 10000 | IC50 [11]: 5.1 µM | IC50 [12]: > 10 µM | IC50 [13]: > 10 µM | IC50 [14]: > 10 µM | Ratio IC50 [15]: > 10000 | Ratio IC50 [16]: > 10000 | IC50 [1]: 0.0004 µM | IC50 [17]: > 10 µM | Ratio IC50 [18]: > 10000 | Ratio IC50 [19]: > 10000 | IC50 [20]: > 10 µM | Ratio IC50 [21]: > 10000

CCCc1nc(C)c2c(=O)nc(-c3cc(S(=O)(=O)N4CCN(CC)CC4)ccc3OCC)[nH]n12
IC50 [6]: > 10 µM

COc1ccc(CNc2c(CO)cnc3c(N4CCOCC4)cc(C#N)cc23)cc1Cl
IC50 [1]: 0.00063 µM

COc1ccc(CNc2c(CO)cnc3c(C4CC4)cc(C#N)cc23)cc1Cl
Tmax [22]: 0.5 h | Ratio IC50 [2]: > 10000 | Activity [23]: 192.63% | IC50 [3]: > 10 µM | Activity [24]: 0.83 pmol | AUC [25]: 420 ng·h/g | IC50 [4]: > 10 µM | Activity [26]: 180.9% | Ratio IC50 [5]: > 10000 | Activity [27]: 0.89 pmol | IC50 [6]: > 10 µM | Ratio IC50 [7]: > 10000 | IC50 [8]: > 10 µM | MRT [28]: 1.66 h | AUC [29]: 1133 ng·h/mL | Ratio [30]: 0.38 | Ratio IC50 [9]: 1260 | Tmax [31]: 0.5 h | Activity [32]: 30% | Activity [33]: 180.85% | Ratio IC50 [10]: > 10000 | Cmax [34]: 385 ng/g | IC50 [11]: 0.339 µM | IC50 [12]: > 10 µM | IC50 [13]: > 10 µM | MRT [35]: 1.61 h | IC50 [14]: > 10 µM | Ratio IC50 [15]: > 10000 | Ratio AUC [36]: 0.37 | Ratio IC50 [16]: > 10000 | Activity [37]: 0.69 pmol | Ratio AUC [38]: 0.41 | IC50 [17]: > 10 µM | Cmax [39]: 1022 ng/mL | Ratio IC50 [18]: > 10000 | AUCt [40]: 418 ng·h/g | Ratio IC50 [19]: > 10000 | IC50 [20]: > 10 µM | AUCt [41]: 1014 ng·h/mL | Activity [42]: 30% | Ratio IC50 [21]: > 10000 | Activity [43]: 30%

CN1CC(=O)N2[C@H](c3ccc4c(c3)OCO4)c3[nH]c4ccccc4c3C[C@@H]2C1=O
IC50 [6]: > 10 µM | IC50 [8]: > 10 µM | IC50 [12]: > 10 µM | IC50 [13]: > 10 µM | IC50 [14]: > 10 µM | IC50 [17]: > 10 µM | IC50 [20]: > 10 µM

COc1ccc(CNc2c(CO)cnc3c(NCCN(C)C)cc(C#N)cc23)cc1Cl
IC50 [1]: 0.0043 µM
